# KCNQ1 pot – human KCNQ1 channel potentiation or activation; P51787; CHO-K1 KCNQ1, thallium flux FluxOR fluorescence; active compounds read high; B-score at 10 µM; 310,000 tested, 0.35% active; AID 2648;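 active = fluorescence ratio B-score, a plate-corrected score, at least three library SD, with initial intensity B-score within 5 SD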
#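 System: CHO-K1 cells stably expressing KCNQ1 / Medium: assay buffer for compound exposure, DMSO matched across wells / Reagent: thallium- and potassium-containing depolarizing buffer / Compound: one concentration, matched DMSO / Incubation: 20 min compound pretreatment at room temperature / Measured by: kinetic FluxOR fluorescence, 10 s baseline plus 110 s post-stimulus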
# KCC2 mod – modulates chloride dependent transport by human KCC2; Q9H2X9; KCC2 cells, thallium flux FluoZin-2 fluorescence; B-score of Tl+ flux slope (higher = more flux/activation; lower = inhibition) at 10 µM; 190,000 tested, 2.2% active;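 active = thallium flux slope and its plate-corrected score both differing from the plate sample mean at a set confidence after two filtering rounds, in either direction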;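 note: slope of fluorescence scaled to starting intensity during 10 to 20 s after thallium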
# Target sequence (Q9H2X9 whole entry, looked up): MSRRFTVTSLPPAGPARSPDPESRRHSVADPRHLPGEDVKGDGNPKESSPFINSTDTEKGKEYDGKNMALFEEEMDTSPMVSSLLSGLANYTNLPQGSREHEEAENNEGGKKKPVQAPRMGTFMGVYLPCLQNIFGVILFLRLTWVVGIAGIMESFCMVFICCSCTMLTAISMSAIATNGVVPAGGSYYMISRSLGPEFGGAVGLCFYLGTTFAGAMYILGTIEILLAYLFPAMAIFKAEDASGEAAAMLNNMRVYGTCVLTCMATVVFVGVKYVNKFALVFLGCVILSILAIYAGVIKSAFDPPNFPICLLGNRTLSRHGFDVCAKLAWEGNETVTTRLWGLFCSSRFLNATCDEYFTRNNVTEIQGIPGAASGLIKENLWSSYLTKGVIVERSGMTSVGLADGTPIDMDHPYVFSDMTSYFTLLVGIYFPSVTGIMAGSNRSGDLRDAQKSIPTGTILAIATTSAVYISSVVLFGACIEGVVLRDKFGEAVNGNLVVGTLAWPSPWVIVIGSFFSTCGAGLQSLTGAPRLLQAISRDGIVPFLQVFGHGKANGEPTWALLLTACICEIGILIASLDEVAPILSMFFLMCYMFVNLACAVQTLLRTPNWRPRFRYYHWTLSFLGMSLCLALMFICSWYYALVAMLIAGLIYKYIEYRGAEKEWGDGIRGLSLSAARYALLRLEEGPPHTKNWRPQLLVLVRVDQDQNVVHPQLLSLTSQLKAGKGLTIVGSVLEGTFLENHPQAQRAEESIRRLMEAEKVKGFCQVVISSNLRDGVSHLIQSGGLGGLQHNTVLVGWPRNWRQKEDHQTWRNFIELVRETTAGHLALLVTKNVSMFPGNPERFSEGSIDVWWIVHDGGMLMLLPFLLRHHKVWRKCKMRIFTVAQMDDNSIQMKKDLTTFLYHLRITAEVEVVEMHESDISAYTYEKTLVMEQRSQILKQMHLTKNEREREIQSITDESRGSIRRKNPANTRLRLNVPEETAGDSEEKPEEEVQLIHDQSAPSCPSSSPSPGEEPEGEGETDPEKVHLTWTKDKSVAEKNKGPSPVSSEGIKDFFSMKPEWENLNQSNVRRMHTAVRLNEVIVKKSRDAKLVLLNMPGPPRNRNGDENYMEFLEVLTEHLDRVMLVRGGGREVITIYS
# KCNK9 inh – human KCNK9 channel inhibition | Q9NPC2 | HEK293 KCNK9, FluxOR thallium flux fluorescence; active compounds read low | B-score at 10 µM | 310,000 tested, 1.2% active;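 active = ratio B-score over 3 SD below the library mean, with starting fluorescence within 5 SD of its mean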;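 note: negative B-score means less thallium flux so channel inhibition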
# KCNK3 block – human KCNK3 channel inhibition, primary screen | O14649 | B-score at 10 µM | 340,000 tested, 0.84% active | AID 602410 | CHO-KCNK3 thallium flux, FluxOR fluorescence; active compounds read low;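 active = B-score under library mean minus 4 SD, starting fluorescence ratio at most library mean plus 5 SD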;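 note: more negative B-score means stronger inhibition of thallium flux through KCNK3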
# hERG rescue – shields human hERG channel from block by proarrhythmic agents; 310,000 tested, 0.51% active; activation (rescue from dofetilide block), less the hit threshold, % at 10 µM; CHO-hERG, FluxOR thallium flux, dofetilide IC70 present;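 active = activation above the mean of controls blocked by dofetilide plus 5 SD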;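 note: thallium influx through hERG after potassium depolarization seen as dye fluorescence rise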
# KCNQ1 block – inhibitors of human KCNQ1 potassium channel | P51787 | CHO-K1 KCNQ1, FluxOR thallium flux fluorescence; active compounds read high | B-score at 10 µM | 310,000 tested, 1.3% active | AID 2642;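 active = compounds whose thallium flux B-score, printed positive for inhibition, exceeds three library SD while starting fluorescence stays within three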;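 note: channel opened by potassium depolarization with thallium stimulus after 20 min compound exposure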
# KCNK3 confirm – human KCNK3 channel inhibition, confirmation assay; ratio percent of control, % at 10 µM; shares compounds with KCNK3 block; AID 651638; CHO-KCNK3 thallium flux, FluxOR fluorescence; 0% buffer, 100% carvedilol maximal block; 2,400 tested, 99% active;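 active = ratio percent of control, averaged over triplicates, above buffer control mean plus 5 SD, cut at about 64% in these data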;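 note: ratio is the fluorescence rise from min to max over baseline after thallium stimulus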
# KCNK3 uninduced – counter-screen for KCNK3 inhibitors: effect in non-induced cells; thallium flux ratio (lower = more inhibition) at 10 µM; non-induced KCNK3 parental cells, FluxOR thallium flux; active compounds read low; 2,400 tested, 40% active; AID 651747; shares compounds with KCNK3 block;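 active = thallium flux ratio, averaged over three wells, more than 5 SD below the buffer control mean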;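 note: host cells are CHO cells without KCNK3 induction; ratio is peak minus trough fluorescence over baseline then normalized to buffer controls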
# Starred values were filed as active, the others as inactive; i = inactive; . = no result shown. Sampled rows, rich in hits. Any-hit rate of the full collection: about 4.1%.
SMILES,KCNQ1 pot,KCC2 mod,KCNK9 inh,KCNK3 block,hERG rescue,KCNQ1 block,KCNK3 confirm,KCNK3 uninduced
CCc1cccc(NS(=O)(=O)c2csc(C(N)=O)c2)c1,i,.,i,i,-10,i,.,.
CCOC(=O)c1c(NC(=O)C2CCCO2)sc(C)c1C (stereo not drawn),i,.,i,-11*,1,i,109*,i
Cc1ccccc1-c1cc(-c2ccccc2O)on1,i,0.75,i,-9.2*,-7,i,118*,i
O=C(NCCC(=O)N(CCc1ccccc1)Cc1ccccc1)c1ccc([N+](=O)[O-])cc1,i,.,i,i,-18,i,.,.
Cc1ccc(NC(=O)CSc2nc(=O)n(CCN(C)C)c3c2CCCC3)cc1Cl,i,.,i,-10*,-11,i,68*,i
O=C(OCC(=O)N1CCC(Cc2ccccc2)CC1)c1cncc(Br)c1,.,.,.,i,.,.,.,.
CN1CC=C2C(C#N)=C(N)C(C#N)(C#N)C(c3ccsc3)C2C1 (stereo not drawn),i,-0.18,i,i,-10,i,.,.
Cc1oc(-c2ccccc2)cc1C(=O)Nc1cccc2ccccc12,i,0.72,i,-11*,-9,i,119*,0.16*
Cc1ccccc1Oc1cc(NC(=O)CCCn2nc(C)c([N+](=O)[O-])c2C)cc([N+](=O)[O-])c1,i,0.33,i,-9.3*,-7,i,119*,i
COc1cccc(OCCn2cc(C(C)=O)c3ccccc32)c1,i,.,i,-9.2*,-13,i,124*,i
O=S(=O)(c1ccccc1)N1CCN=C1SCc1c(F)cccc1Cl,i,.,i,-11*,-19,i,121*,0.14*
COc1ccc(OCCCSc2ncccn2)cc1,i,-1.5,i,i,-6,i,.,.
CN(C)S(=O)(=O)Oc1ccc(C(=O)Nc2cccc(Cl)c2)cc1,i,-0.16,i,-8.9*,-5,i,106*,i
CN(CC(=O)Nc1cccc(F)c1)CC(=O)Nc1ccccc1-c1ccccc1,.,.,.,i,.,.,.,.
Cc1ccc(-c2ccc([C@H]3[C@H]4C=CC[C@@H](C)[C@@H]4C(=O)N3Cc3ccccc3)c(F)c2)cc1,i,-0.6,i,i,-9,i,.,.
COc1ccccc1OCc1ccc(C(=O)NCC(C)C)o1,i,-2,i,i,-4,i,.,.
COc1ccccc1OCC(=O)Nc1ccc(-c2nnc(-c3ccco3)o2)cc1,i,.,i,i,-15,i,.,.
Cc1sc2nc(C3CC3)nc(N3CCN(C(=O)c4ccc(Cl)cc4)CC3)c2c1C,i,.,i,-13*,-7,6*,96*,0.15*
COc1ccc(S(=O)(=O)N2CCN(Cc3cccc(OC)c3)CC2)cc1,i,.,i,i,-4,i,.,.
O=C(Cc1ccc(F)cc1)Nc1nc(-c2ccc(F)c(F)c2)cs1,i,.,i,-11*,-4,i,130*,i
CC1(C(=O)OCC(=O)Nc2nc(-c3ccc(F)c(F)c3)cs2)CC1(Cl)Cl (stereo not drawn),i,.,i,-10*,-20,i,140*,0.14*
CC(=O)c1ccc(S(=O)(=O)N2CCN(c3nn(C)c(=O)n(C)c3=O)CC2)cc1,.,.,.,i,.,.,.,.
O=C1CN(C(=O)CNC(=O)c2ccc(Cl)cc2Cl)CCN1,i,.,i,i,-3,i,.,.
CCSc1nc2c(c(-c3ccc(C)o3)c1C#N)CCCC2,i,-1.1,-6.7*,-8.8*,-7,i,96*,i
Cc1cc(C)c(C)c(OCc2nc(-c3cccnc3)no2)c1,i,-0.44,i,i,-15,i,.,.
SMILES,KCNQ1 pot,KCC2 mod,KCNK9 inh,KCNK3 block,hERG rescue,KCNQ1 block,KCNK3 confirm,KCNK3 uninduced
COCCCn1c(SCC(=O)N2CCOCC2)nc2cc(Cl)ccc2c1=O,.,.,.,i,.,.,.,.
Cc1cc(C)c2c(N)c(C(=O)c3ccc(Cl)c(Cl)c3)sc2n1,i,1.4,i,i,-13,i,.,.
Cc1noc(-c2ccccc2)c1NC(=O)Nc1ccc(Cl)cc1,i,.,i,-11*,-9,i,106*,i
CC(C)c1ccc(NC2CCCN(C(=O)CN3CCCC3=O)C2)cc1 (stereo not drawn),i,.,i,i,-6,i,.,.
CC(NC(=O)CCc1nc2cc(S(=O)(=O)N3CCOCC3)ccc2n1C)c1ccc(S(N)(=O)=O)cc1 (stereo not drawn),i,.,i,i,-5,i,.,.
COc1ccc(F)cc1C(=O)C1CCCN(C(=O)c2ccccc2N(C)C)C1 (stereo not drawn),i,.,i,i,-5,i,.,.
CC(Cc1cccs1)NC(=O)Nc1ccccc1 (stereo not drawn),i,0.29,i,-9*,-6,i,90*,i
COc1c(C)cc(Br)cc1C(=O)Nc1ccc(Cc2ccncc2)cc1,i,-2.4,i,-9.7*,-21,i,117*,i
COc1cc(OC)c(C(=O)Nc2cccc3ccccc23)cc1OC,i,.,i,i,-3,i,.,.
Cc1sc2ncnc(N3CCC(C(=O)NNC(=O)COc4cccc(C(F)(F)F)c4)CC3)c2c1C,i,.,i,-8.7*,-19,i,83*,i
COc1cccc(N2CCN(S(=O)(=O)c3ccc(-n4cnnn4)cc3)CC2)c1,i,.,i,i,-3,i,.,.
CCCN1CCc2c(sc(NC(=O)c3ccc(S(=O)(=O)N4CCN(C(=O)OCC)CC4)cc3)c2C(N)=O)C1,i,.,i,-11*,-20,6*,125*,0.093*
CCOc1nc(SCCOc2ccccc2)nc(N(C)C)n1,i,0.028,i,-9.6*,-4,i,98*,i
CC(=O)Nc1ccc(Oc2cc(C#N)c(C#N)cc2N2CCCCCC2)cc1,.,0.4,.,-13*,.,.,120*,i
O=C(Nc1cccnc1)c1ccc(Cl)c(S(=O)(=O)N2CCCC2)c1,i,.,i,i,-8,i,.,.
Cn1cc([C@@H]2C[C@H]3CN(Cc4cccc(Cl)c4)C(=O)[C@]34CCCN24)c(-c2ccccc2)n1,i,-1.5,-7.3*,-9.7*,-6,i,100*,i
O=C(OC(c1ccccc1)c1nccc2ccccc12)c1ccccc1 (stereo not drawn),.,.,.,-11*,.,.,105*,0.14*
COc1ccc(Nc2nnc(-c3ccc(O)cc3)c3ccccc23)cc1,i,-3.7,i,-8.9*,-14,i,98*,i
